Measurements: PMC4650901 (Scientific Reports, 2014)

What was measured:
A-375 cells = assay: MTT assay for cell viability/proliferation, A-375; assay type: cell-based; conditions: Homo sapiens, A-375, 24 h, read-out: IC50 A-375
Outline: (§1)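 Cells grown in RPMI 1640 with 10% heat-inactivated FBS and penicillin/streptomycin at 37°C, 5% CO2. Plated at 1 × 10^4/well overnight, then treated 24 h with graded test compound (DMSO stock diluted in medium, 0.1% DMSO final; vehicle control 0.1% DMSO). MTT added 4 h in phenol-red-free, serum-free medium; formazan dissolved in DMSO; A492. IC50 = concentration giving 50% growth inhibition; ≥3 repeats.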

HeLa cells = assay: MTT assay for cell viability/proliferation, HeLa; assay type: cell-based; conditions: Homo sapiens, 24 h, read-out: IC50 HeLa
Outline: as §1

HepG2 cells [1] = assay: MTT assay for cell viability/proliferation, HepG2; assay type: cell-based; conditions: Homo sapiens, HepG2, 24 h; for IC50: read-out: IC50 HepG2; for IC80: read-out: IC80 of glycolysis inhibitors
AGS cells = assay: MTT assay for cell viability/proliferation, AGS; assay type: cell-based; conditions: Homo sapiens, 24 h, read-out: IC50 AGS
Outline: as §1

HELF cells = assay: MTT assay, normal counterpart cell line HELF; assay type: cell-based; conditions: Homo sapiens, 24 h, read-out: IC50 HELF
Outline: as §1

[2] = system: four cancer cell lines (HepG2, AGS, A-375, HeLa); assay: MTT assay, range over four cancer cell lines; assay type: cell-based; conditions: Homo sapiens, read-out: IC50 to suppress cell proliferation
Outline: as §1

hexokinase (HK) = assay: Hexokinase activity assay in HepG2 cells; assay type: cell-based, human; conditions: HepG2, 24 h
HepG2 cells [3] = assay: Cell cycle analysis by flow cytometry; assay type: cell-based, human; conditions: HepG2, 24 h
Outline: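 Treatments: A-375 cells with test compound at 0, 1, 3, 5 μM; HepG2 cells untreated, 2-DG 20 mM, test compound 4 μM, or 20 mM + 4 μM; all 24 h. 1 × 10^6 cells washed twice in PBS and fixed overnight in 70% ice-cold ethanol. Stained 30 min at 4°C in the dark with 1% Triton X-100, 0.01% RNase, 0.05% PI. Flow cytometry, three experiments.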

HepG2 cells [4] = assay: Annexin V-FITC/PI double staining, HepG2; assay type: cell-based, human; conditions: HepG2, 24 h, single drug 2-DG (Fig. 5b: 40 mM)
Outline: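 HepG2 cells exposed 24 h to test compound, 2-DG, or both. 3 × 10^5 cells harvested, PBS-washed twice, stained with Annexin V-FITC and PI for 15 min in the dark, then analysed by flow cytometry. Quadrants: Annexin V−/PI− healthy, V+/PI− early apoptotic, V+/PI+ late apoptotic/necrotic, V−/PI+ necrotic. Three experiments.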

caspase-8 = assay: Caspase-8 activity assay in HepG2 lysates; assay type: cell-based, human; conditions: HepG2, 24 h; 2-DG 10, 20 mM; UA-4 2, 4 μM; 10 + 2, 20 + 4
Outline: (§2)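 Lysates were prepared from HepG2 cells treated 24 h with 2-DG (0, 10, 20 mM), test compound (0, 2, 4 μM) or combinations (10 + 2, 20 + 4). Lysates were incubated 4 h at 37°C with pNA substrate: Ac-DEVD-pNA (caspase-3), Ac-IETD-pNA (caspase-8) or Ac-LEHD-pNA (caspase-9). Absorbance at 405 nm, normalised to protein concentration.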

caspase-9 = assay: Caspase-9 activity assay in HepG2 lysates; assay type: cell-based, human; conditions: HepG2, 24 h; 2-DG 10, 20 mM; UA-4 2, 4 μM; 10 + 2, 20 + 4
Outline: as §2

caspase-3 = assay: Caspase-3 activity assay in HepG2 lysates; assay type: cell-based, human; conditions: HepG2, 24 h; 2-DG 10, 20 mM; UA-4 2, 4 μM; 10 + 2, 20 + 4
Outline: as §2

HepG2 cells [5] = assay: Intracellular ATP, luciferase-luciferin assay; assay type: cell-based, human; conditions: HepG2, 24 h of treatment (method: 12-h incubation)
Outline: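 HepG2 cells seeded at 3 × 10^5/well and grown 24 h. Then incubated 12 h with 2-DG (0, 10, 20, 40 mM), test compound (0, 2, 4, 6 μM) or combinations (10 + 2, 20 + 4, 40 + 6). Cells PBS-washed, lysed on ice, and ATP read by luciferase–luciferin luminescence. Values normalised to protein and expressed as % of control mean.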

HepG2 cells [6] = assay: Lactate production assay; assay type: cell-based, human; conditions: HepG2, 24 h; UA-4 2, 4 and 6 μM
Outline: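 HepG2 cells (3 × 10^5/well) treated 24 h with 2-DG (0, 10, 20, 40 mM), test compound (0, 2, 4, 6 μM) or combinations (10 + 2, 20 + 4, 40 + 6). Lactate in culture supernatant measured by kit at OD 530 nm and normalised to cell number. Medium background subtracted; means ± SD of triplicate wells.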

SMILES | IC50 (A-375 cells) | IC50 (HeLa cells) | IC50 (HepG2 cells [1]) | IC50 (AGS cells) | IC50 (HELF cells) | IC80 (HepG2 cells [1]) | also measured
c1ccc([C@H]2CN3CCSC3=N2)cc1 [LM, levamisole] |  |  |  |  |  | 2500 µM | 
N[C@@H](CS)C(=O)O [L-Cys, L-cysteine] |  |  |  |  |  | 15000 µM | 
O=CC[C@@H](O)[C@H](O)[C@H](O)CO [Compound 2-DG, 2-Deoxy-D-glucose] |  |  |  |  |  | 50000 µM | total hexokinase (HK) activity (in words) (hexokinase (HK)): reduce the activity of hexokinase; cell cycle arrest (in words) (HepG2 cells [3]): cell cycle arrest in G2/M; apoptosis (HepG2 cells [4]): 13.7%; activity of caspase-8 (caspase-8): dose-dependently increased; activity of caspase-9 (caspase-9): dose-dependently increased; activity of caspase-3 (caspase-3): dose-dependently increased; intracellular ATP concentration (in words) (HepG2 cells [5]): slightly decreased; lactate production (in words) (HepG2 cells [6]): decreased lactate production

Second part, led by results:

IC50 (A-375 cells) | IC50 (HeLa cells) | IC50 (HepG2 cells [1]) | IC50 (AGS cells) | SMILES | IC50 (HELF cells) | IC80 (HepG2 cells [1]) | also measured
8.56 ± 0.07 µM | 6.62 ± 0.21 µM | 10.32 ± 0.02 µM | 9.24 ± 0.13 µM | CC(=O)O[C@H]1C(=O)[C@@]2(C)[C@H]([C@H](OC(=O)c3ccccc3)[C@]3(O)C[C@H](OC(=O)[C@H](O)[C@@H](NC(=O)c4ccccc4)c4ccccc4)C(C)=C1C3(C)C)[C@]1(OC(C)=O)CO[C@@H]1C[C@@H]2O [Paclitaxel] | 7.17 ± 0.08 µM |  | 
57.6 ± 3.21 µM | 33.1 ± 0.63 µM | 68.8 ± 3.71 µM | 43.2 ± 2.13 µM | C[C@H]1[C@H](C)CC[C@]2(C(=O)O)CC[C@]3(C)C(=CC[C@@H]4[C@@]5(C)CC[C@H](O)C(C)(C)[C@@H]5CC[C@]43C)[C@H]12 [UA, 3β-hydroxy-urs-12-en-28-oic acid] | 21.3 ± 1.76 µM |  | IC50 [2]: 33.1 to 68.8 µM
